Active and inactive are the calls of the source. No cut-off for these calls is given here.
Legend:
CYP2D6 = CYP2D6 (Homo sapiens, UniProt P10635); assay: Inhibition of human microsomal CYP2D6 expressed in baculovirus infected BTI-TN-5B1-4 cells at 10 uM incubated for 30 mins by luciferase assay relative to control; assay type: ADME
In short: (§1)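 CYP1A2, 2C9, 2C19, 2D6 and 3A4 in microsomes from baculovirus-infected insect cells, each with a P450-Glo luminogenic substrate. Inhibition read as loss of light; single-point at 10 μM, triplicate.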

[1] = Cytotoxicity against human 786-O cells assessed as inhibition of mitochondrial viability at 10 uM after 6 hrs by CMXRos staining based assay relative to control; assay type: cell-based, 786-0; settings: read-out: INH
In short: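 Mitochondrial toxicity monitored by MitoTracker Red CMXRos uptake and high-content imaging; compound at 10 μM, triplicate.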

[2] = Cytotoxicity against human THP1 cells assessed as viable cells at 100 uM after 72 hrs by MTT assay relative to control; assay type: cell-based, THP-1; settings: read-out: Activity
In short: (§2)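 THP-1-derived macrophages exposed to compounds for 72 h, tested at 100 μM or in dose-response; viability read by MTT colorimetric assay.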

Trypanosoma cruzi [3] = assay: Antitrypanosomal activity against Trypanosoma cruzi amastigote form infected in human U2OS cells assessed as parasite growth inhibition at 50 uM after 72 hrs relative to control; assay type: functional; settings: read-out: GI
In short: (§3)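 U2OS monolayers grown for 24 h, then infected with tissue-derived trypomastigotes of T. cruzi Y strain. Compounds were added 24 h after infection at 50 μM (single-point) or in dose-response, with 72 h exposure. Plates were fixed, stained and analysed by high-content imaging; activity was normalized to infected and non-infected controls. Means of at least two experiments; benznidazole as reference.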

[4] = Cytotoxicity against human U2OS cells assessed as decrease in viable cells after 72 hrs by cell number count in anti-T. cruzi high content imaging assay; settings: U2OS cells
Trypanosoma brucei [5] = assay: Antitrypanosomal activity against Trypanosoma brucei Lister 427 bloodstream form after 72 hrs by SYBR Green assay; assay type: functional, organism-based; settings: Lister 427, 72 h
CYP1A2 = biological target: T1, CYP1A2 (Homo sapiens, UniProt P05177); assay: Inhibition of human microsomal CYP1A2 expressed in baculovirus infected BTI-TN-5B1-4 cells at 10 uM incubated for 30 mins by luciferase assay relative to control; assay type: ADME; in short: as §1
T1 sequence (P05177 whole entry): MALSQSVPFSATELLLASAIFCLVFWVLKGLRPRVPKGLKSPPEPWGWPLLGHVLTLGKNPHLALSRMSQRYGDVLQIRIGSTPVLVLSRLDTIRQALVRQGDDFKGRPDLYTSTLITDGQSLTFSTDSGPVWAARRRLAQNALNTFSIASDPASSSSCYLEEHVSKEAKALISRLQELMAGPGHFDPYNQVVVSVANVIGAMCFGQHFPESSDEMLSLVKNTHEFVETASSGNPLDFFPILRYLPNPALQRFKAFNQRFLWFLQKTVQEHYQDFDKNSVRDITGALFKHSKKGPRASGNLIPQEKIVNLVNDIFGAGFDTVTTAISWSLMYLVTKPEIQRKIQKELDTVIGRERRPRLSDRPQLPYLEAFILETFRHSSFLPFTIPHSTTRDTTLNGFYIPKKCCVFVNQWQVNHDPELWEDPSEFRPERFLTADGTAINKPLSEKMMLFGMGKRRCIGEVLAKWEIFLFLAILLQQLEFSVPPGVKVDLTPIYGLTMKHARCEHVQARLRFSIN

[6] = Cytotoxicity against human A549 cells assessed as growth inhibition at 10 uM after 48 hrs by CellTiter-Glo assay relative to control; values are per cent of control; settings: A549 cells
[7] = biological target: T2, Pteridine reductase 1 (Leishmania major) (UniProt Q01782); assay: Inhibition of Leishmania major PTR1 at 50 uM using H2B as substrate in presence of NADPH by photometric analysis relative to control
T2 sequence (whole entry): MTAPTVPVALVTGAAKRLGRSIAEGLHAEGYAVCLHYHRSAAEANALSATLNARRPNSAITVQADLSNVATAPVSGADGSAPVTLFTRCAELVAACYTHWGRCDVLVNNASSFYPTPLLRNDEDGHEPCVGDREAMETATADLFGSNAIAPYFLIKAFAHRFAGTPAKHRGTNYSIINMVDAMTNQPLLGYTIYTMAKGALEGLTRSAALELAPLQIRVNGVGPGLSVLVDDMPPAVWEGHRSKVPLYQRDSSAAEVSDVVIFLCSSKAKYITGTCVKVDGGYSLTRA

Trypanosoma cruzi [8] = assay: Antitrypanosomal activity against Trypanosoma cruzi amastigote form infected in human U2OS cells assessed as parasite growth inhibition after 72 hrs; assay type: functional, organism-based; in short: as §3
[9] = Selectivity index, ratio of CC50 for human U2OS cells to EC50 for Trypanosoma cruzi amastigote form; assay type: toxicity; settings: read-out: Ratio CC50/EC50
In short: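 Selectivity index = CC50 in the human host or cytotoxicity cell line divided by parasite EC50.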

Trypanosoma brucei [10] = assay: Potentiation of methotrexate-induced antitrypanosomal activity against Trypanosoma brucei Lister 427 bloodstream form at 10 uM after 72 hrs by resazurin dye-based assay relative to control; assay type: functional
[11] = Cytotoxicity against human WI38 cells assessed as growth inhibition at 10 uM after 48 hrs by CellTiter-Glo assay relative to control; values are per cent of control; settings: WI38 cells
[12] = Cytotoxicity against human U2OS cells assessed as viable cells at 50 uM after 72 hrs by MTT assay relative to control; assay type: cell-based; settings: read-out: Activity
CYP3A4 = CYP3A4 (Homo sapiens, UniProt P08684); assay: Inhibition of human microsomal CYP3A4 expressed in baculovirus infected BTI-TN-5B1-4 cells at 10 uM incubated for 30 mins by luciferase assay relative to control; assay type: ADME; in short: as §1
CYP3A4, sequence (P08684 whole entry): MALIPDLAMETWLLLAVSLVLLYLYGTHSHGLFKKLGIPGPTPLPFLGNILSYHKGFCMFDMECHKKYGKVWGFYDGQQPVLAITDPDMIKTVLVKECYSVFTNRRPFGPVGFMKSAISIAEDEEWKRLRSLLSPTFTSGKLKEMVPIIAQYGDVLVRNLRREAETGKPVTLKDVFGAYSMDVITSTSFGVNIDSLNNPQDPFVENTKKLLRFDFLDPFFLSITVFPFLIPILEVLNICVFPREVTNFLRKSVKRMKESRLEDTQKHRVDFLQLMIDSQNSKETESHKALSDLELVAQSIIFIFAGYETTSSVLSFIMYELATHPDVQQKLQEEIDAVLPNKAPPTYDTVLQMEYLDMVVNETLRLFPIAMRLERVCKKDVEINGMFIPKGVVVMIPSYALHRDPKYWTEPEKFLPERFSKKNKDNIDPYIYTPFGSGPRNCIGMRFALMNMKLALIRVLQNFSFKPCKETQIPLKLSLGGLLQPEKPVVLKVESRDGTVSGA

Trypanosoma brucei [13] = assay: Antitrypanosomal activity against Trypanosoma brucei Lister 427 bloodstream form at 10 uM after 72 hrs by resazurin dye-based assay relative to control; assay type: functional
Trypanosoma brucei [14] = assay: Potentiation of methotrexate-induced antitrypanosomal activity against Trypanosoma brucei Lister 427 bloodstream form at 10 uM after 72 hrs by resazurin dye-based assay; assay type: functional
CYP2C19 = CYP2C19 (Homo sapiens, UniProt P33261); assay: Inhibition of human microsomal CYP2C19 expressed in baculovirus infected BTI-TN-5B1-4 cells at 10 uM incubated for 30 mins by luciferase assay relative to control; assay type: ADME; in short: as §1
CYP2C19, sequence (P33261 whole entry): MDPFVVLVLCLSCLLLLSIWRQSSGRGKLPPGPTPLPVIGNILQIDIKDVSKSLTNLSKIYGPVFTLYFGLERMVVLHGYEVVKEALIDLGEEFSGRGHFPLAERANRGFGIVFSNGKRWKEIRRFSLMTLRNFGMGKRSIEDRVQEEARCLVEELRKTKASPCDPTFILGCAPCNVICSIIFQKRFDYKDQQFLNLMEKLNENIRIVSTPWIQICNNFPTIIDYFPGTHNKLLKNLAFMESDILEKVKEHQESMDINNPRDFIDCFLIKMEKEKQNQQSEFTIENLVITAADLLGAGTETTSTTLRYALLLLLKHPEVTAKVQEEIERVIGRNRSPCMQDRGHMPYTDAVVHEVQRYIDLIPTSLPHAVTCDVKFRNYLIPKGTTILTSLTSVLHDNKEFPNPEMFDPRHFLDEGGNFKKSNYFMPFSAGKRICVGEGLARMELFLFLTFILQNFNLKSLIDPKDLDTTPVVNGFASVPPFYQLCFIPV

Aurora kinase B = Aurora kinase B (Homo sapiens, UniProt Q96GD4); assay: Inhibition of recombinant full-length human aurora B kinase expressed in baculovirus system at 10 uM using MBP as substrate incubated for 45 mins by ADP-glo kinase assay; settings: probe MBP
Aurora kinase B, sequence (Q96GD4 whole entry): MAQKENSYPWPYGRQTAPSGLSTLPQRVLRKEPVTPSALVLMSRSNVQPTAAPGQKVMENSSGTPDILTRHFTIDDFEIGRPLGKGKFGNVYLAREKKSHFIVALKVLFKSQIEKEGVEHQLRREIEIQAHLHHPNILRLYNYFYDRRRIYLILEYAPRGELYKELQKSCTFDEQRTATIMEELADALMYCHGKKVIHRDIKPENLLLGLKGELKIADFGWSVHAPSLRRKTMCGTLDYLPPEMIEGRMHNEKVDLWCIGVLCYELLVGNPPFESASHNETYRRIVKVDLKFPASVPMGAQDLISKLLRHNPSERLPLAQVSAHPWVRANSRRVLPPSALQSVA
In short: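 Aurora B activity measured as ADP formation via coupled luciferase ADP-Glo luminescence; single-point at 10 μM, triplicate.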

hERG (KCNH2) = hERG (KCNH2) (Homo sapiens, UniProt Q12809); assay: Inhibition of human ERG at 10 uM incubated for 2 hrs by fluorescence polarisation assay relative to control
hERG (KCNH2), sequence (Q12809 whole entry): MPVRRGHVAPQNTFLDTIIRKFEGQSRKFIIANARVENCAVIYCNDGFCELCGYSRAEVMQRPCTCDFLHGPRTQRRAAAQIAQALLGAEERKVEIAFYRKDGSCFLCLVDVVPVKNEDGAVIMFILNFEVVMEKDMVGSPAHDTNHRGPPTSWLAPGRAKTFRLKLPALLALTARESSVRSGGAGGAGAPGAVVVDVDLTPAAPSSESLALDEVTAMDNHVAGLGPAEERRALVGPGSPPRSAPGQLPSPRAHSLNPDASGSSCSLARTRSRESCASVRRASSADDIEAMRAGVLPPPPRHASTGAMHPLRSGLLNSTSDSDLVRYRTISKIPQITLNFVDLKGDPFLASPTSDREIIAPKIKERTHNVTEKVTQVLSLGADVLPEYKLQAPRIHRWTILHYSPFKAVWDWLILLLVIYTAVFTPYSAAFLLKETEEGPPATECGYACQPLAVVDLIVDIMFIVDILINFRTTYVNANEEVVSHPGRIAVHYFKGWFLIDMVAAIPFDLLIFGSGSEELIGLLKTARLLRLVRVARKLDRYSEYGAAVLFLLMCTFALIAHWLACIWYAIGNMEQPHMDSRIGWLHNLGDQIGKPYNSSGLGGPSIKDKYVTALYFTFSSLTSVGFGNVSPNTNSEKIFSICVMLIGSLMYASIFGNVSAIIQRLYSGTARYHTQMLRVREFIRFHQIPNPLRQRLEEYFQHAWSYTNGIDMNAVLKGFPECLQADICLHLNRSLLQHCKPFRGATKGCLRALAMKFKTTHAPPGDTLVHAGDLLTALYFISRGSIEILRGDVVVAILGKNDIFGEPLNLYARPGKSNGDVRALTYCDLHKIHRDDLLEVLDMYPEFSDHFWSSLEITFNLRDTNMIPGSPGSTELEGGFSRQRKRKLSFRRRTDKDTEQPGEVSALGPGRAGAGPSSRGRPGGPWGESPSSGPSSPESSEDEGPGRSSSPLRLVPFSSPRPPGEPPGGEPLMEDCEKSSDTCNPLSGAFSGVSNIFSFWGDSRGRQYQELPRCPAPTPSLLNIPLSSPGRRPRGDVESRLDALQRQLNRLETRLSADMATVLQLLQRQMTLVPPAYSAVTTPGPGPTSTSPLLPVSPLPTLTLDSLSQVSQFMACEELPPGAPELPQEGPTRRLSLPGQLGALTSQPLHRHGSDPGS

Leishmania infantum [15] = assay: Antileishmanial activity against Leishmania infantum amastigote form assessed as parasite growth inhibition at 50 uM after 72 hrs by steady-Glo reagent based assay relative to control; assay type: functional; settings: read-out: GI
In short: (§4)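 Intramacrophage L. infantum amastigotes in THP-1-derived macrophages, tested at 50 μM or in dose-response. Plates held 72 h at 37 °C, 5% CO2. Medium was replaced by PBS, macrophages lysed, and parasites read by Steady-Glo luminescence. High-content imaging gave host cell number, infection ratio (infected/total cells) and parasites per infected cell. Values are means of at least two independent experiments.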

CYP2C9 = CYP2C9 (Homo sapiens, UniProt P11712); assay: Inhibition of human microsomal CYP2C9 expressed in baculovirus infected BTI-TN-5B1-4 cells at 10 uM incubated for 30 mins by luciferase assay relative to control; assay type: ADME; in short: as §1
CYP2C9, sequence (P11712 whole entry): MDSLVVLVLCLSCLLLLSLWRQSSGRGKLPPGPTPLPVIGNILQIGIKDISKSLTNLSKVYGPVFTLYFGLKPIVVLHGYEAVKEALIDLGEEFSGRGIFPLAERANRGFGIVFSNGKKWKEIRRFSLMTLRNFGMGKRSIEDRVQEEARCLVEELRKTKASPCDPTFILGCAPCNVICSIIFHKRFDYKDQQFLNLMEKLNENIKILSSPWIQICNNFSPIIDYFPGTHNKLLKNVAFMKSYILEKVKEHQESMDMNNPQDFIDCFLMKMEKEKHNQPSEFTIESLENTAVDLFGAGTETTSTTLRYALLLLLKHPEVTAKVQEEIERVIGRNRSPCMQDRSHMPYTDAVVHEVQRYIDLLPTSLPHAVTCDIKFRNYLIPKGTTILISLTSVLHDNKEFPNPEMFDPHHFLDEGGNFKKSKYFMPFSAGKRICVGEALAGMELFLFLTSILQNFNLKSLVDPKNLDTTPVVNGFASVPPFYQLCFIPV

[16] = biological target: T3, Pteridine reductase, putative (Trypanosoma brucei) (UniProt Q581W1); assay: Inhibition of Trypanosoma brucei PTR1 at 50 uM using H2B as substrate in presence of NADPH by photometric analysis relative to control
T3 sequence (whole entry): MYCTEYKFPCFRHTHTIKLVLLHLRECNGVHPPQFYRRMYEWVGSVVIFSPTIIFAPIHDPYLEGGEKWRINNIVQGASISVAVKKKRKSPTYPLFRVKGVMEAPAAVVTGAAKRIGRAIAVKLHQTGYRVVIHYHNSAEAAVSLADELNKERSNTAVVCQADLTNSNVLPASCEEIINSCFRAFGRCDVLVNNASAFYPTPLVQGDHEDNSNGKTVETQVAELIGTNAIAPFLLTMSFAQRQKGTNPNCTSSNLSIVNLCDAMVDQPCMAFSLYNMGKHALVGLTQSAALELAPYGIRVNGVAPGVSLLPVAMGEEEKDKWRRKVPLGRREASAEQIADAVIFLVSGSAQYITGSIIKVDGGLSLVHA

Trypanosoma brucei [17] = assay: Antitrypanosomal activity against Trypanosoma brucei Lister 427 bloodstream form assessed as parasite growth inhibition at 50 uM after 72 hrs by SYBR Green assay relative to control; assay type: functional; settings: for inhibition of growth at 50 µM: Lister 427, 72 h, read-out: GI
A549 = assay: Cytotoxicity against human A549 cells assessed as growth inhibition at 10 uM after 48 hrs by CellTiter-Glo assay relative to control; values are per cent of control; settings: a549, 48 h, 10 µM
Cytochrome P450 2C9 = Cytochrome P450 2C9 (Homo sapiens, UniProt P11712); assay: Inhibition of human microsomal CYP2C9 expressed in baculovirus infected BTI-TN-5B1-4 cells incubated for 30 mins by luciferase assay
Cytochrome P450 2C9, sequence (P11712 whole entry): as the sequence (P11712 whole entry) above

Leishmania infantum [18] = assay: Antileishmanial activity against Leishmania infantum amastigote form after 72 hrs by steady-Glo reagent based assay; assay type: functional, organism-based; in short: as §4
[19] = Cytotoxicity against human THP1 cells assessed as decrease in viable cells after 72 hrs by MTT assay; assay type: cell-based, THP-1; settings: THP1 cells; in short: as §2
Leishmania infantum [20] = assay: Antileishmanial activity against Leishmania infantum amastigote form; assay type: functional, organism-based; in short: as §4

CYP2D6, sequence (P10635 whole entry): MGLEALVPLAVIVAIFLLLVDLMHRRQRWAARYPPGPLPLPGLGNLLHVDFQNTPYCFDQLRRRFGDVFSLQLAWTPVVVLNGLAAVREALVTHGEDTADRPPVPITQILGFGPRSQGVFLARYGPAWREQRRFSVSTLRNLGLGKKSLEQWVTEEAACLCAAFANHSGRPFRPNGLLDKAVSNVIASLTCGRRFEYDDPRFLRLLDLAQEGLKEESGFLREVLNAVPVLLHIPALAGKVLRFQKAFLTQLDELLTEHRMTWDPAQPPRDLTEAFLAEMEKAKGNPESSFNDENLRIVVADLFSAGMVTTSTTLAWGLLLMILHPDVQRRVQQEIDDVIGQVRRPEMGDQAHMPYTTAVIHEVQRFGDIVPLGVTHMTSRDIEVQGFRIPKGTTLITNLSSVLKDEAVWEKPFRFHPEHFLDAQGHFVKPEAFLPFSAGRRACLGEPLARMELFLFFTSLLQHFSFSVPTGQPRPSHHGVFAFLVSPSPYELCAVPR

Structure (SMILES)	inhibition at 0.5 h, 10 µM (CYP2D6)	cytotoxicity at 6 h, 10 µM [1]	viability at 72 h, 100 µM [2]	inhibition of growth at 50 µM (Trypanosoma cruzi [3])	CC50 at 72 h [4]	inhibition at 0.5 h, 10 µM (CYP1A2)	inhibition [7]	Activity (Trypanosoma brucei [10])	cell growth (% of control) at 48 h, 10 µM [11]	viability at 72 h, 50 µM [12]	inhibition at 0.5 h, 10 µM (CYP3A4)	Activity (Trypanosoma brucei [13])	PF (Trypanosoma brucei [14])	inhibition at 0.5 h, 10 µM (CYP2C19)	inhibition at 0.75 h, 10 µM (Aurora kinase B)	inhibition at 2 h, 10 µM (hERG (KCNH2))	inhibition of growth at 50 µM (Leishmania infantum [15])	inhibition at 0.5 h, 10 µM (CYP2C9)	inhibition [16]	CC50 at 72 h [19]	further results
CSc1ccc(/C=N/NC(N)=S)cc1	35.9%	-10.8%	35.7%	89.3%	> 44 µM	27%	11.2%	88.67%	107%	42.7%	-15.9%	15.33%	2.24	-38.2%	-12.2%	-2.87%	34.1%	12.4%	9.49%	–	EC50 (Trypanosoma brucei [5]): 44.4 µM; cell growth (% of control) at 48 h, 10 µM [6]: 136%; EC50 (Trypanosoma cruzi [8]): 2.58 to 29.5 µM; selectivity ratio [9]: > 17; inhibition of growth at 50 µM (Trypanosoma brucei [17]): 82.6%
NC(=S)N/N=C/c1ccccc1[N+](=O)[O-]	-2.93%	-3.98%	59.7%	27.4%	–	61.6%	10.6%	29.17%	120%	20.4%	-13.9%	1.5%	1.13	-40.6%	-22.8%	-1.03%	30.6%	-4.92%	14.8%	–	cell growth (% of control) (A549): 158.95%; growth inhibition (GI) (Trypanosoma brucei [17]): inactive
COc1cccc(OC)c1/C=N/NC(N)=S	0.08%	-12.3%	76.8%	74.3%	–	34.3%	4.04%	21.83%	114%	21.7%	-14.8%	8.83%	0.66	-44.2%	-18.2%	-1.27%	25.3%	-9.43%	4.77%	–	cell growth (% of control) (A549): 162.27%; growth inhibition (GI) (Trypanosoma brucei [17]): inactive
NC(=S)N/N=C/C=C/c1ccccc1	3.17%	-2.97%	44.1%	94.6%	> 44 µM	18.3%	9.09%	84.5%	82.8%	76.1%	-13.1%	11.33%	2.37	-36.7%	-5.47%	7.23%	45.9%	9.11%	8.92%	–	EC50 (Trypanosoma brucei [5]): 16.9 µM; cell growth (% of control) at 48 h, 10 µM [6]: 129%; EC50 (Trypanosoma cruzi [8]): 1.59 µM; selectivity ratio [9]: > 1; inhibition of growth at 50 µM (Trypanosoma brucei [17]): 91.7%
CCCCCCCCCCCCCCCCOP(=O)([O-])OCC[N+](C)(C)C [MILTEFOSINE]	–	–	–	–	11.5 µM	–	–	–	–	–	–	–	–	–	–	–	–	–	–	15 µM	IC50 (Cytochrome P450 2C9): > 100 µM; EC50 (Leishmania infantum [18]): 2.51 to 2.8 µM; EC50 (Leishmania infantum [20]): 1.29 µM
N=C(N)c1ccc(OCCCCCOc2ccc(C(=N)N)cc2)cc1 [PENTAMIDINE]	–	–	–	–	–	–	–	–	–	–	–	–	–	–	–	–	–	–	–	10 µM	–
C[C@@H]1[C@H](O)[C@@H](C)/C=C/C=C/C=C/C=C/C=C/C=C/C=C/[C@H](O[C@@H]2O[C@H](C)[C@@H](O)[C@H](N)[C@@H]2O)C[C@@H]2O[C@](O)(C[C@@H](O)C[C@@H](O)[C@H](O)CC[C@@H](O)C[C@@H](O)CC(=O)O[C@H]1C)C[C@H](O)[C@H]2C(=O)O [AMPHOTERICIN B]	–	–	–	–	–	–	–	–	–	–	–	–	–	–	–	–	–	–	–	16.9 µM	IC50 (Cytochrome P450 2C9): > 100 µM; EC50 (Leishmania infantum [18]): 0.2 µM; EC50 (Leishmania infantum [20]): 1.14 µM

Source: ChEMBL document CHEMBL4196006, “Aryl thiosemicarbazones for the treatment of trypanosomatidic infections” (Eur J Med Chem, 2018)
